RAD52 inh: RAD52 (human) annealing inhibition; P43351; recombinant RAD52 DNA annealing, FRET fluorescence; inhibition, % at 18.7 µM; hit rate 0.46% among 360,000; AID 651710;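 active means every replicate showing at least 50% inhibition; inconclusive means mean inhibition at least 50% but not in every replicate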
MLL AF4-AF9 inh: MLL-AF4/AF9 protein interaction inhibition; P42568; AlphaScreen, biotin-AF4 peptide binding to FLAG-AF9; inhibition, % at 10 µM; hit rate 0.47% among 350,000;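 active means every replicate reaching a set inhibition limit, whatever the replicate mean, cut at about 25% in these data; inconclusive means mean inhibition reaches that limit but some replicates miss it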;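 further: 0% = plate neutral control median and 100% = total signal loss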
Target sequence (P42568 whole entry, looked up): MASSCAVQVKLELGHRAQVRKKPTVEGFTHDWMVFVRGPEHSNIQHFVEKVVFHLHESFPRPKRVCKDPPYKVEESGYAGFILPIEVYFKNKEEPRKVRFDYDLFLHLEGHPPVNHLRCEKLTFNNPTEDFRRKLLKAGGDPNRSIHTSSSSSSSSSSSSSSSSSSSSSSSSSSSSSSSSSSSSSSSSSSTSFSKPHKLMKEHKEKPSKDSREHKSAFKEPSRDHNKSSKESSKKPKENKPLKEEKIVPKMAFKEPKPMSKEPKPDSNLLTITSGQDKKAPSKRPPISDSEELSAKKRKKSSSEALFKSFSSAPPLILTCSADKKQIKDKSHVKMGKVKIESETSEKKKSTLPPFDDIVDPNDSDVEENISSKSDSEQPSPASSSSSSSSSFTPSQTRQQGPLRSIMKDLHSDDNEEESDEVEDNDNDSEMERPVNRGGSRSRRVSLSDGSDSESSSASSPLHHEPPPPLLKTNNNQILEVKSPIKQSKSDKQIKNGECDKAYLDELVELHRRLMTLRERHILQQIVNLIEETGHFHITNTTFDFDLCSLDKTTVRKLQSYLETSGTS
RAD54 branch: RAD54 (human) branch migration inhibition; RAD54 Holliday junction branch migration, FAM/BHQ fluorescence; inhibition, % at 10.4 µM; hit rate 0.14% among 360,000; AID 602329;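 active means mean normalized replicate activity at least 40 and at least half of replicates scoring 40 or more; inconclusive means only one of the two criteria met; inactive means mean below 40 and under half of replicates reaching 40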;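 further: 0% = median of neutral control wells and 100% = median of positive control wells; inhibitors cause a drop in the FAM fluorescence signal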
S100A4 MyoIIA: blocks human S100A4 binding to myosin IIA peptide; P26447; S100A4/TAMRA-MyoIIA peptide fluorescence polarization; inhibition, % at 10.7 µM; hit rate 0.14% among 360,000;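 active means mean inhibition of at least 70% across replicates, with every replicate also reaching that level; inconclusive means mean inhibition reaches 70% but some replicates fall short; inactive means mean inhibition below 70%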
Target sequence (P26447 whole entry, looked up): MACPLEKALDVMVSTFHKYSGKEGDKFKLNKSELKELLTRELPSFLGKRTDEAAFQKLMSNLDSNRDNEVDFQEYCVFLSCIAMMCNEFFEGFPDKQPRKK
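Assay system: human S100A4 monomer with TAMRA-labelled myosin IIA peptide / Buffer or medium: Calcium-containing HEPES buffer, pH 7.2 / Reagent: TAMRA-labelled myosin IIA heavy-chain peptide probe, 5 nM / Compound: one dose per compound / Timing: polarization read 5 min after assay mix addition, stable 5–60 min / Benchmarks: neutral control DMSO, positive control TFP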
GSIS activator: primary screen for activators of insulin secretion dependent on glucose, INS-1E cells, GLuc reporter luminescence; INS-1E GLuc reporter insulin secretion, 2-3 h; hit rate 0.61% among 370,000; AID 743287; activation, % at 16.6 µM;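 active means lowest replicate activation of at least 40%, so every replicate reaches that level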;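 further: 0% = median of neutral control wells and 100% = median of IBMX positive control wells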
* = called active by the depositor; i = inactive; ? = inconclusive; . = not tested or not shown; + = active, no number. An excerpt weighted towards active compounds, which were near 1.3% of everything screened.

SMILES	RAD52 inh	MLL AF4-AF9 inh	RAD54 branch	S100A4 MyoIIA	GSIS activator
N#CCCN(Cc1ccccc1)C(=O)c1cccs1	-12.4	-0.7	-10.9	-1.9	40.0*
C[C@@H]1CN([C@H](C)CO)C(=O)Cc2cc(NC(=O)CCCCCC(=O)Nc3ccccc3N)ccc2O[C@@H]1CN(C)C(=O)Nc1ccc2c(c1)OCO2	-6.5	-0.5	0.8	-2.6	4.5
COC(=O)c1ccccc1NC1c2ccccc2C(=O)N1c1cccnc1 (centres undefined)	-11.8	54.9*	11.1	-3.4	15.8
C[C@@H]1CN([C@@H](C)CO)C(=O)Cc2cc(NC(=O)c3ccncc3)ccc2O[C@@H]1CN(C)CC1CCCCC1	-9.0	-5.6	2.8	-23.3	4.4
CCc1cccc(C)c1NC(=S)NCCc1c(C)[nH]c2ccc(C)cc12	-17.2	44.3*	-13.0	-9.8	-13.1
COc1ccccc1NC(=O)N1CCCCN2[C@@H](CO)[C@@H](c3ccc(-c4ccccc4)cc3)[C@@H]2C1	50.4*	8.4	-0.2	-7.6	.
C[C@H]1CN([C@@H](C)CO)C(=O)c2cccc(NC(=O)c3cnccn3)c2O[C@H]1CN(C)Cc1ccc(C(F)(F)F)cc1	-4.0	2.6	-4.1	14.4	-0.8
O=C(NC1CCCCC1)N[C@@H]1C=C[C@@H](CC(=O)N2CCOCC2)O[C@@H]1CO	1.8	38.2*	-0.6	-2.6	14.1
Cc1ccnc(NC(=O)Nc2ccc(Br)cc2Cl)c1	.	.	.	.	132.9*
COc1ccc(NC(=O)c2csc(C)c2)cc1OC	1.9	1.5	-1.8	-3.6	56.7*
CC(C)CNC(=S)Nc1ccc(Oc2ccccc2)cc1	-9.8	11.4	.	-2.8	84.9*
CN1CCN(C2Cc3cc(F)ccc3Sc3ccc(Cl)cc32)CC1 (centres undefined)	39.1	11.9	15.9	-3.5	-23.4
C[C@@H]1CCCCO[C@@H](CN(C)Cc2ccc(C(F)(F)F)cc2)[C@H](C)CN([C@@H](C)CO)C(=O)c2cc(N(C)C)ccc2O1	-9.1	32.3*	-4.3	5.9	-16.4
CN(C)CC#Cc1ccc([C@@H]2[C@H](CO)N3CCCCN(CC4CC4)C[C@@H]23)cc1	58.5*	27.4*	-3.4	0.3	8.5
CCOc1cc(/C=C2\SC(=S)N(NS(=O)(=O)c3ccccc3)C2=O)ccc1O	i	3.1	-76.9	-5.5	10.4
COc1ccc2c3c([nH]c2c1)[C@H](CO)N(C(=O)NC(C)C)CC31CN(Cc2ccccc2)C1	10.5	25.9*	.	-33.2	-5.2
CS(=O)(=O)c1ccc(C(=O)OCc2nnc(-c3ccccc3)o2)cc1[N+](=O)[O-]	-9.4	-0.8	.	19.9	70.6*
OC[C@@H]1[C@@H](c2ccccc2)C2(CN(Cc3cccnc3)C2)N1Cc1ccncc1	-27.0	26.2*	.	15.1	13.7
Cc1ccc(O)c(C2=NOC(O)(C(F)(F)C(F)F)C2)c1 (centres undefined)	2.2	-5.1	-2.9	-19.2	-6.8
COc1ccc([N+](=O)[O-])c(S(=O)(=O)c2ccc(Cl)cc2)n1	-10.9	-2.2	6.9	-3.4	59.1*
C[C@H](CO)N1C[C@H](C)[C@H](CN(C)C(=O)CN(C)C)Oc2cc(C#Cc3ccccc3)ccc2S1(=O)=O	59.6*	16.3	7.6	-1.6	18.4
CCCCCCCCCCOC(=O)C[N+](C)(C)C/C=C(/C)Cl	49.0	-10.3	12.1	-5.2	-30.1
COc1cccc2c(N/N=C/c3ccc(O)c(O)c3)cc(C)nc12	-26.6	3.1	-0.9	-2.7	8.8
Cc1nnc2n1N=CC=C(c1ccccc1)S2	-11.9	.	2.9	-3.7	41.4*
CC(C)[N+]1=C2C=CC=CC=C2SC12C([N+](=O)[O-])=CC(=[N+]([O-])[O-])C=C2[N+](=O)[O-] (centres undefined)	-0.1	28.9*	-2.6	-8.6	1.0
SMILES	RAD52 inh	MLL AF4-AF9 inh	RAD54 branch	S100A4 MyoIIA	GSIS activator
C[C@@H]1CN([C@H](C)CO)C(=O)c2cc(NC(=O)Cc3ccccc3)ccc2O[C@@H](C)CCCCO[C@@H]1CN(C)S(=O)(=O)c1cn(C)cn1	.	.	-3.2	.	8.2
CO[C@H]1CN(C)C(=O)c2cc(NC(=O)C3CCC3)ccc2OC[C@@H](C)N(C(=O)CN(C)C)C[C@H]1C	3.7	1.0	-0.4	-1.3	13.8
Cc1nc2c(-c3ccc(F)cc3)cnn2c2c1CCC2	-5.8	-8.1	.	0.2	43.6*
C[C@@H]1CN([C@H](C)CO)C(=O)c2ccccc2-c2ccccc2CO[C@H]1CN(C)C(=O)Oc1ccccc1	20.2	6.2	-8.9	94.1*	14.1
CCN1CCn2c3c(c4cc(Cl)ccc42)CCCC31 (centres undefined)	.	11.8	10.1	-15.5	.
C=CCn1c(SCC#N)nc2sc(CC)cc2c1=O	-12.4	0.1	5.0	-1.5	88.7*
COc1ccc2c3c([nH]c2c1)[C@@H](CO)N(S(C)(=O)=O)CC31CCN(Cc2ccccc2)CC1	.	.	.	.	-0.8
COc1ccc(N2C(=O)CC(Sc3nc(C)cc(C)c3C#N)C2=O)cc1 (centres undefined)	.	.	-3.0	.	63.1*
C[C@@H]1CN([C@H](C)CO)C(=O)c2cc(NS(C)(=O)=O)ccc2O[C@@H]1CN(C)Cc1ccc(C(F)(F)F)cc1	3.8	-14.0	-16.5	0.5	-6.3
O=C(Nc1ccc(F)cc1)N1C[C@@H]2N[C@H](C1)C2c1ccc(/C=C/c2ccccc2)cc1 (some centres undefined)	.	.	.	.	-16.9
CC=Cc1ccc2n(c1=O)C[C@H]1N[C@@H]2[C@@H](C(=O)NC2CCCCC2)[C@@H]1CO (mixture of isomers)	9.5	-3.0	10.5	0.2	22.5
CC(C)Cn1c(Cc2ccccc2)n[nH]c1=S	-9.1	-1.8	0.1	4.6	55.2*
CC(C(=O)N1CCC(C(N)=O)CC1)N(c1ccc(Oc2ccccc2)cc1)S(C)(=O)=O (centres undefined)	.	.	-8.2	.	50.3*
CCn1c2ccccc2c2cnc(N=CN(C)C)c(C#N)c21	.	.	11.5	.	.
COc1cccc(NC(=O)N[C@@H]2C=C[C@@H](CC(=O)N3CCN(C)CC3)O[C@@H]2CO)c1	5.5	-5.3	.	86.1*	7.5
COc1ccc(NC(=O)Nc2ccc3c(c2)[C@@H]2C[C@@H](CC(=O)NCc4ccccn4)O[C@H](CO)[C@@H]2O3)cc1	-4.2	-5.2	-8.3	-0.1	17.6
CCCN1[C@H](C(=O)NCC(F)(F)F)[C@@H](CO)[C@@H]2Cn3c(ccc(-c4ccccc4)c3=O)[C@@H]21	-8.9	0.8	1.8	0.7	-2.6

Assay outcomes from PubChem BioAssay.
